Experimental data taken from article PMC4576993 (Leukemia, 2011).
Read-outs that look alike come from different tables or passages of the source.

Legend:
[1] = non-clinical toxicology studies; no reference given; cited from earlier work
[2] = system: p53; settings: cited from earlier work
[3] = system: bone marrow; settings: at its MTD, normal mouse model; cited from earlier work
[4] = rat tissue distribution studies; no reference given; cited from earlier work
[5] = format: in vivo, human
Summary of the method: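 Open-label 3+3-type escalation in cohorts of 3–6, starting at 18 mg/m2 weekly (days 1, 8, 15) or 9 mg/m2 twice weekly (days 1, 4, 8, 11), 28-day cycles, with modified Fibonacci increments. A cohort was expanded to 6 on any DLT. MTD was the level below that with ≥2/6 DLTs. DLT was assessed in cycle 1 through day 29. Toxicity was graded by NCI CTCAE v3.0. One 25% dose reduction was allowed, with supportive care permitted.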

[6] = system: MV4-11 AML cell line; settings: in vitro; cited from earlier work
[7] = patients with solid tumors, up to 75 mg/m^2/28-day cycle; cited from earlier work
[8] = system: P-glycoprotein; settings: cited from earlier work
[9] = twice weekly (n = 31), Grade 1 or 2
[10] = twice weekly (n = 31), Grade ≥3
[11] = two patients with CR, weekly schedule

## CN[C@H]1CN(c2ccc3c(=O)c(C(=O)O)cn(-c4nccs4)c3n2)C[C@@H]1OC [vosaroxin, (+)-1,4-dihydro-7-(trans-3-methoxy-4-methylamino-1-pyrrolidinyl)-4-oxo-1-(2-thiazolyl)-1,8-naphthyridine-3-carboxylic acid]
[1]
  Primary adverse effects: myelosuppression and gastrointestinal toxicity
[2]
  Dependence of activity on p53: independent of p53
[3]
  Bone marrow ablation compared with cytarabine: ablated bone marrow more potently than cytarabine
[4]
  Concentration in bone marrow relative to blood: ~ 30 fold
[5]; 73 treated patients
  30-day all-cause mortality rate: 11%
  Deaths within 30 days after the first dose: Eight
[5]; Total (n = 73), All grades
  Abdominal pain, % of patients: 22%
  Abdominal pain, No. of patients: 16
  Anorexia, No. of patients: 30
  Diarrhea, % of patients: 49%
  Diarrhea, No. of patients: 36
  Nausea, % of patients: 63%
  Nausea, No. of patients: 46
  Peripheral edema, % of patients: 34%
  Peripheral edema, No. of patients: 25
  Petechiae, % of patients: 21%
  Petechiae, No. of patients: 15
  Pleural effusion, % of patients: 22%
  Pleural effusion, No. of patients: 16
  Pyrexia, % of patients: 29%
  Pyrexia, No. of patients: 21
  Stomatitis, % of patients: 29%
  Stomatitis, No. of patients: 21
[5]; all treated patients
  Clinical manifestation of QTc prolongation, such as torsades de pointes: No clinical manifestation of QTc prolongation
[5]; cycle 1
  Stomatitis duration, range: 5 to 39 days
  Stomatitis median duration: 15 days
  Stomatitis median onset: 14 days
  Stomatitis onset, range: 3 to 20 days
[5]; cycle 1, overall
  Patients experiencing stomatitis grade 1–2: 12%
  Patients experiencing stomatitis grade ≥3: 15%
  Patients experiencing stomatitis of any grade: 27%
[5]; doses up to 90 mg/m^2 weekly and 50 mg/m^2 twice weekly
  Treatment-related hepatic or renal dysfunction: No grade 3 or greater treatment-related hepatic or renal dysfunction was reported
[5]; eight deaths within 30 days
  Time of death after first dose, range: 11 to 30 days
[5]; patients with advanced leukemia, both schedules
  Dose-limiting toxicity (DLT): stomatitis
[5]; [9]
  Abdominal pain, % of patients: 10%
  Abdominal pain, No. of patients: 3
  Anorexia, % of patients: 39%
  Anorexia, No. of patients: 12
  Diarrhea, % of patients: 39%
  Diarrhea, No. of patients: 12
  Dyspnea, No. of patients: 10
  Fatigue, No. of patients: 14
  Febrile neutropenia, % of patients: 0%
  Febrile neutropenia, No. of patients: 0
  Infection (20 individual adverse event terms), No. of patients: 10
  Nausea, % of patients: 68%
  Nausea, No. of patients: 21
  Peripheral edema, % of patients: 29%
  Peripheral edema, No. of patients: 9
  Petechiae, % of patients: 19%
  Petechiae, No. of patients: 6
  Pleural effusion, % of patients: 16%
  Pleural effusion, No. of patients: 5
  Pyrexia, % of patients: 19%
  Pyrexia, No. of patients: 6
  Stomatitis, % of patients: 19%
  Stomatitis, No. of patients: 6
[5]; [10]
  Abdominal pain, % of patients: 3%
  Abdominal pain, No. of patients: 1
  Anorexia, % of patients: 0%
  Anorexia, No. of patients: 0
  Diarrhea, % of patients: 3%
  Diarrhea, No. of patients: 1
  Dyspnea, % of patients: 3%
  Dyspnea, No. of patients: 1
  Fatigue, % of patients: 0%
  Fatigue, No. of patients: 0
  Febrile neutropenia, No. of patients: 15
  Infection (20 individual adverse event terms), No. of patients: 11
  Nausea, % of patients: 3%
  Nausea, No. of patients: 1
  Peripheral edema, % of patients: 0%
  Peripheral edema, No. of patients: 0
  Petechiae, % of patients: 3%
  Petechiae, No. of patients: 1
  Pleural effusion, % of patients: 3%
  Pleural effusion, No. of patients: 1
  Pyrexia, No. of patients: 4
  Stomatitis, % of patients: 19%
  Stomatitis, No. of patients: 6
[5]; [11]
  Time to recovery of peripheral absolute neutrophil counts to >1×10^9/l: 50 days
  Time to recovery of platelets to ≥100×10^9/l: 28 days
[5]; weekly (n = 42), Grade 1 or 2
  Abdominal pain, No. of patients: 11
  Diarrhea, % of patients: 52%
  Diarrhea, No. of patients: 22
  Dyspnea, % of patients: 31%
  Fatigue, No. of patients: 19
  Febrile neutropenia, % of patients: 0%
  Febrile neutropenia, No. of patients: 0
  Infection (20 individual adverse event terms), % of patients: 12%
  Infection (20 individual adverse event terms), No. of patients: 5
  Nausea, % of patients: 57%
  Nausea, No. of patients: 24
  Peripheral edema, % of patients: 36%
  Peripheral edema, No. of patients: 15
  Petechiae, % of patients: 19%
  Petechiae, No. of patients: 8
  Pleural effusion, % of patients: 21%
  Pleural effusion, No. of patients: 9
  Pyrexia, No. of patients: 10
  Stomatitis, % of patients: 10%
  Stomatitis, No. of patients: 4
[5]; weekly (n = 42), Grade ≥3
  Abdominal pain, % of patients: 2%
  Abdominal pain, No. of patients: 1
  Anorexia, % of patients: 2%
  Anorexia, No. of patients: 1
  Diarrhea, % of patients: 2%
  Diarrhea, No. of patients: 1
  Dyspnea, % of patients: 0%
  Dyspnea, No. of patients: 0
  Fatigue, % of patients: 2%
  Fatigue, No. of patients: 1
  Febrile neutropenia, No. of patients: 28
  Infection (20 individual adverse event terms), No. of patients: 22
  Nausea, % of patients: 0%
  Nausea, No. of patients: 0
  Peripheral edema, % of patients: 2%
  Peripheral edema, No. of patients: 1
  Petechiae, % of patients: 0%
  Petechiae, No. of patients: 0
  Pleural effusion, % of patients: 2%
  Pleural effusion, No. of patients: 1
  Pyrexia, % of patients: 2%
  Pyrexia, No. of patients: 1
  Stomatitis, % of patients: 12%
  Stomatitis, No. of patients: 5
[5]; weekly schedule
  Patients with grade 3 stomatitis as DLT: five
[6]
  Half-maximal (50%) inhibitory concentration (IC50): 0.0401 µg/mL
  IC90: 1000 nM
[7]
  Primary DLT: myelosuppression
[8]
  Substrate for P-glycoprotein: not a substrate for P-glycoprotein
